Assay results published in ChEMBL document CHEMBL1132574, “Metallopeptidase inhibitors of tetanus toxin: A combinatorial approach” (J Med Chem, 1999).

target: T1, Tetanus toxin (Clostridium tetani (strain Massachusetts / E88), UniProt P04958); test: Inhibition of tetanus neurotoxin (TeNt)
T1 sequence (P04958 whole entry): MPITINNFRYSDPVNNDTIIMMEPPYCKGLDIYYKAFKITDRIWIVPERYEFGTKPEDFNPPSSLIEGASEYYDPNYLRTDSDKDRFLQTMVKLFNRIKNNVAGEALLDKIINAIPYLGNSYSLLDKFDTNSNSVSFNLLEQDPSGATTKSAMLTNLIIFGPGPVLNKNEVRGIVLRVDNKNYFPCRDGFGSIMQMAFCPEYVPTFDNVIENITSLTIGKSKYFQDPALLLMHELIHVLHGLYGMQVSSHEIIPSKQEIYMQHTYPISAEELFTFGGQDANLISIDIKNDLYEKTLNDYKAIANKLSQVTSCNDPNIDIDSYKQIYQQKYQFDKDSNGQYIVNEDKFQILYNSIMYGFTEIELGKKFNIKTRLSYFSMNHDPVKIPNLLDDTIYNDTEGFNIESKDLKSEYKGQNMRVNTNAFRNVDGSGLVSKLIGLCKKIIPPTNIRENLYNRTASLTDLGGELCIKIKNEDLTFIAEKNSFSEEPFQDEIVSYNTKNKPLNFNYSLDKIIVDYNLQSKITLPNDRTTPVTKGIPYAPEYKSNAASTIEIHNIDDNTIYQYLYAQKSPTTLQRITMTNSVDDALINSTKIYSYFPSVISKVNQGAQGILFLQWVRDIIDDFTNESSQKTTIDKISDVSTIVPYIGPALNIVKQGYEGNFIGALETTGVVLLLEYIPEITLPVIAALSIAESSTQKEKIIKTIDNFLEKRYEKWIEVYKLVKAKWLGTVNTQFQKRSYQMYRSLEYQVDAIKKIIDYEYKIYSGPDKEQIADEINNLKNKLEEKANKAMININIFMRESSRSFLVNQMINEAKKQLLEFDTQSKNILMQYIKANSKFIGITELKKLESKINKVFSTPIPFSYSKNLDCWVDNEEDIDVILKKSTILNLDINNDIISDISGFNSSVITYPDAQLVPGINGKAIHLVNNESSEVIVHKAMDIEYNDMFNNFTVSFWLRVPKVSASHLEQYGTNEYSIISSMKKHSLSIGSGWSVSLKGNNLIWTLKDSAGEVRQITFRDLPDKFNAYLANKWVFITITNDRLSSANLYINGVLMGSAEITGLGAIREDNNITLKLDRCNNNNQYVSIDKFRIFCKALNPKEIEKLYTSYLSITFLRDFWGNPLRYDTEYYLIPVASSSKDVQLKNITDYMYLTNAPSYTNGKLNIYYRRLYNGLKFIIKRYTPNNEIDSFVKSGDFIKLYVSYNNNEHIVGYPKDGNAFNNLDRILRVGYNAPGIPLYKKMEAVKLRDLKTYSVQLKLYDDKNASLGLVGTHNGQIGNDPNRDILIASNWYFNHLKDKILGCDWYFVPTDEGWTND
Outline: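 TeNt metallopeptidase activity on the fluorescent substrate [Pya⁸⁸]S39-88 (40, 50, 66, 100, 200 μM) in 20 mM Hepes pH 7.4, 100 mM NaCl, 0.1 mM DTT at 37 °C. Inhibitor absent or at 1, 10, 33, 100 μM. Rate read by RP-HPLC as the appearance of fluorescent product [Pya⁸⁸]S77-88. Lineweaver–Burk analysis; mean of three independent experiments in triplicate.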

Point of comparison: `N[C@@H](c1cccc(S(N)(=O)=O)c1)[C@H](S)C(=O)N[C@@H](Cc1ccc(O)cc1)C(=O)N[C@@H](Cc1c[nH]cn1)C(=O)NCc1ccccc1`, Ki 9.6 µM. Against it:
- N[C@H](c1cccc(S(N)(=O)=O)c1)[C@H](S)C(=O)N[C@@H](Cc1ccc(O)cc1)C(=O)N[C@@H](Cc1c[nH]cn1)C(=O)NCc1ccccc1 — 2.4-fold lower, 4 µM
- NC(=O)CC[C@@H](N)CS — 26-fold higher, 250 µM
- C[C@@H](O)[C@H](NC(=O)[C@H](CCC(=O)O)NC(=O)[C@@H](Cc1ccccc1)NC(=O)C(S)[C@@H](N)CCC(=O)ON)C(=O)N[C@@H](CO)C(=O)O (mixture of isomers) — 8.3-fold higher, 80 µM
- N[C@@H](CCS(N)(=O)=O)[C@H](S)C(=O)N[C@@H](Cc1ccc(O)cc1)C(=O)N[C@@H](Cc1c[nH]cn1)C(=O)NCc1ccccc1 — within 1.5-fold, 6.8 µM
- N[C@@H](CS)CCS(N)(=O)=O — 10-fold higher, 100 µM
- NC(CS)c1cccc(S(N)(=O)=O)c1 (stereo not drawn) — 3.6-fold higher, 35 µM
- N[C@H](c1cccc(S(N)(=O)=O)c1)[C@@H](S)C(=O)N[C@@H](Cc1ccc(O)cc1)C(=O)N[C@@H](Cc1c[nH]cn1)C(=O)NCc1ccccc1 — 1.6-fold lower, 6 µM
- N[C@@H](CCS(N)(=O)=O)[C@H](S)C(=O)N[C@@H](Cc1ccc(O)cc1)C(=O)N[C@@H](Cc1c[nH]cn1)C(=O)O — 1.6-fold higher, 15 µM
- C[C@@H](O)[C@H](NC(=O)[C@H](CCC(=O)O)NC(=O)[C@@H](Cc1ccccc1)NC(=O)C(S)[C@@H](N)CCC(=O)ON)C(=O)O (mixture of isomers) — 10-fold higher, 100 µM
- N[C@@H](CCS(N)(=O)=O)[C@@H](S)C(=O)N[C@@H](Cc1ccc(O)cc1)C(=O)N[C@@H](Cc1cnc[nH]1)C(=O)NCc1ccccc1 — 2.5-fold lower, 3.9 µM
- N[C@@H](c1cccc(S(N)(=O)=O)c1)[C@@H](S)C(=O)N[C@@H](Cc1ccc(O)cc1)C(=O)N[C@@H](Cc1c[nH]cn1)C(=O)NCc1ccccc1 — 3.2-fold lower, 3 µM
- N[C@@H](CCS(N)(=O)=O)[C@@H](S)C(=O)N[C@@H](Cc1ccc(O)cc1)C(=O)N[C@@H](Cc1c[nH]cn1)C(=O)O — 1.9-fold lower, 5 µM
